The subject of data set [1] is Staphylococcus aureus. The experiment in a line: Antibacterial activity against Staphylococcus aureus CIP 107093 assessed as inhibition of bacterial growth at 1 to 256 ug/ml incubated for 24 hrs by resazurin dye based broth microdilution method. The settings on record: dose 1-256 µg/ml. In kind it is functional, organism-based. The procedure, abridged: (§1)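 CLSI broth microdilution in cation-adjusted Mueller Hinton broth, pH 7.4 (±0.2). Compounds dissolved in DMSO at 25.6 mg mL⁻¹ (stock), diluted to 1–256 µg mL⁻¹. Inoculum 5 × 10⁵ CFU mL⁻¹ final; 24 h at 37 °C, static. Resazurin 0.015% then added, 2–4 h more; wells staying blue read as above MIC. Sulfacetamide reference.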
On the technique in general: Alamar Blue is a resazurin reagent that responds to reducing activity.

Data set [2] deals with Bacillus subtilis. The experiment in a line: Antibacterial activity against Bacillus subtilis ATCC 6051 assessed as inhibition of bacterial growth at 1 to 256 ug/ml incubated for 24 hrs by resazurin dye based broth microdilution method. In kind it is functional, organism-based. The settings on record: dose 1-256 µg/ml. The procedure, abridged: as §1
Data set [3] deals with Pseudomonas aeruginosa. Kind of data set: Antibacterial activity against Pseudomonas aeruginosa ATCC 27853 assessed as inhibition of bacterial growth at 1 to 256 ug/ml incubated for 24 hrs by resazurin dye based broth microdilution method. In kind it is functional, organism-based. The settings on record: dose 1-256 µg/ml. In short, it runs like this:
as §1

The subject of data set [4] is Escherichia coli. The experiment in a line: Antibacterial activity against Escherichia coli ATCC 8739 assessed as inhibition of bacterial growth at 1 to 256 ug/ml incubated for 24 hrs by resazurin dye based broth microdilution method. In kind it is functional, organism-based. The settings on record: dose 1-256 µg/ml. In short, it runs like this: as §1
Data set [5] deals with Escherichia coli. The experiment in a line: Antibacterial activity against Escherichia coli ATCC 8739 assessed as inhibition of bacterial growth incubated for 24 hrs by resazurin dye based broth microdilution method. In kind it is functional. The procedure, abridged: as §1
The test system of data set [6] is Pseudomonas aeruginosa. The experiment in a line: Antibacterial activity against Pseudomonas aeruginosa ATCC 27853 assessed as inhibition of bacterial growth incubated for 24 hrs by resazurin dye based broth microdilution method. In kind it is functional. In short, it runs like this:
as §1

The test system of data set [7] is Staphylococcus aureus. Kind of data set: Antibacterial activity against Staphylococcus aureus CIP 107093 assessed as inhibition of bacterial growth incubated for 24 hrs by resazurin dye based broth microdilution method. In kind it is functional. The procedure, abridged:
as §1

For data set [8], the system named is Bacillus subtilis. Kind of data set: Antibacterial activity against Bacillus subtilis ATCC 6051 assessed as inhibition of bacterial growth incubated for 24 hrs by resazurin dye based broth microdilution method. In kind it is functional. The procedure, abridged: as §1
In the next data set the test system is HaCaT. The experiment in a line: Cytotoxicity against human HaCaT cells incubated for 24 hrs by CyQuant LDH assay. In kind it is toxicity, cell-based. The procedure, abridged:
(§2)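 HaCaT (10% FCS) or Caco-2 (20% FCS) grown in DMEM with 1% penicillin–streptomycin, 37 °C, 5% CO₂. Seeded in 24-well plates, grown 72 h, rinsed with PBS, then exposed 24 h to compounds at MIC and ½ MIC in fresh DMEM. LDH release measured. Untreated and damaged-cell controls; two independent assays, at least 2 replicates, mean ± SEM.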

For another data set, the system named is Caco-2. Kind of data set: Cytotoxicity against human Caco-2 cells incubated for 24 hrs by CyQuant LDH assay. In kind it is toxicity, cell-based. The settings on record: caco-2, 24 h. The procedure, abridged:
as §2

Data set [9] deals with Pseudomonas aeruginosa. The experiment in a line: Antibiofilm activity against Pseudomonas aeruginosa ATCC 27853 assessed as inhibition of biofilm formation at 0.5 times of MIC by crystal violet staining based analysis relative to control. In kind it is functional. In short, it runs like this:
(§3)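 Overnight cultures inoculated into fresh LB with compound at ½ MIC and grown 24 h at 37 °C, static. Growth read at 580 nm. Medium discarded, wells rinsed with distilled water, stained with 0.1% crystal violet, dye solubilized in 30% acetic acid, OD 595 nm; uninoculated-control staining subtracted. At least three independent replicates, mean ± SEM; one-way ANOVA with Dunnett test.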

The subject of data set [10] is Escherichia coli. The experiment in a line: Antibiofilm activity against Escherichia coli ATCC 8739 assessed as inhibition of biofilm formation at 0.5 times of MIC by crystal violet staining based analysis relative to control. In kind it is functional. The procedure, abridged: as §3

Each structure is given as a SMILES string. Converted amounts (≈) assume the structure as drawn. The source made the active and inactive calls. The rule behind the calls is not given here.

This is an account of results in ChEMBL document CHEMBL5329163, “N-Acylsulfonamide: a valuable moiety to design new sulfa drug analogues” (RSC Med Chem, 2023).

For `CC(=O)Nc1ccc(S(=O)(=O)NC(C)=O)cc1`, the outcome in the data set with Staphylococcus aureus [1], with Bacillus subtilis [2], in the data set on Pseudomonas aeruginosa [3] and in the data set with Escherichia coli [4] was inactive.

With `CC(=O)Nc1ccc(S(=O)(=O)NC(=O)c2ccc(C(F)(F)F)cc2)cc1`, the result with Staphylococcus aureus [1], with Bacillus subtilis [2], with Pseudomonas aeruginosa [3] and in the data set on Escherichia coli [4] was inactive.

The MIC is the lowest concentration that inhibits growth of the organism. On to `Nc1ccc(S(=O)(=O)NC(=O)c2cc(F)c(F)c(F)c2)cc1`, for which the MIC with Escherichia coli [5], in the data set on Pseudomonas aeruginosa [6], in the data set on Staphylococcus aureus [7] and in the data set on Bacillus subtilis [8] was more than 256 µg/mL throughout.

Take `Nc1ccc(S(=O)(=O)NC(=O)c2ccc([N+](=O)[O-])cc2)cc1`: the minimum inhibitory concentration (MIC) in the data set with Escherichia coli [5] was more than 256 µg/mL; with Pseudomonas aeruginosa [6], more than 256 µg/mL; in the data set with Staphylococcus aureus [7] it was more than 256 µg/mL; in the data set with Bacillus subtilis [8] it was 256 µg/mL (≈ 797 µM).

For `CC(=O)Nc1ccc(S(=O)(=O)NC(=O)c2ccc(Cl)cc2Cl)cc1`, the result in the data set on Staphylococcus aureus [1], with Bacillus subtilis [2], with Pseudomonas aeruginosa [3] and in the data set on Escherichia coli [4] was inactive.

Turning to `COc1cccc(C(=O)NS(=O)(=O)c2ccc(N)cc2)c1`, the Activity entry in the data set on HaCaT and in the data set with Caco-2 was “Non-Toxic” each time. For the same molecule, the MIC is 32 µg/mL (≈ 104 µM) with Escherichia coli [5], more than 256 µg/mL with Pseudomonas aeruginosa [6], more than 256 µg/mL in the data set with Staphylococcus aureus [7] and 256 µg/mL (≈ 836 µM) in the data set on Bacillus subtilis [8]. For the same molecule, the “inhibition (INH)” value worked out at 23% in the data set with Pseudomonas aeruginosa [9] and 42% with Escherichia coli [10].

In the case of `CC(=O)Nc1ccc(S(=O)(=O)NC(=O)c2ccccc2)cc1`, the outcome in the data set with Staphylococcus aureus [1], with Bacillus subtilis [2], with Pseudomonas aeruginosa [3] and in the data set on Escherichia coli [4] was inactive.

Turning to `CC(=O)Nc1ccc(S(=O)(=O)NC(=O)c2ccc([N+](=O)[O-])cc2)cc1`, the result with Staphylococcus aureus [1], in the data set on Bacillus subtilis [2], in the data set with Pseudomonas aeruginosa [3] and with Escherichia coli [4] was inactive.

Take `Nc1ccc(S(=O)(=O)NC(=O)c2ccc(C(F)(F)F)cc2)cc1`: the MIC in the data set with Escherichia coli [5], in the data set with Pseudomonas aeruginosa [6], in the data set on Staphylococcus aureus [7] and in the data set with Bacillus subtilis [8] was more than 256 µg/mL in each case.

`CC(=O)Nc1ccc(S(=O)(=O)NC(=O)c2cc(F)c(F)c(F)c2)cc1`: the result in the data set on Staphylococcus aureus [1], with Bacillus subtilis [2], in the data set on Pseudomonas aeruginosa [3] and with Escherichia coli [4] was inactive.

As for `Nc1ccc(S(=O)(=O)NC(=O)c2ccccc2)cc1` [SULFABENZAMIDE], the Activity result in the data set with HaCaT and in the data set with Caco-2 was “Non-Toxic” each time. For the same molecule, the MIC in the data set on Escherichia coli [5] was 32 µg/mL (≈ 116 µM); in the data set with Pseudomonas aeruginosa [6] it was more than 256 µg/mL; with Staphylococcus aureus [7], more than 256 µg/mL; with Bacillus subtilis [8], 128 µg/mL (≈ 463 µM). Also, the “inhibition (INH)” value with Pseudomonas aeruginosa [9] is 14%; in the data set on Escherichia coli [10], 30%.

For `COc1ccccc1C(=O)NS(=O)(=O)c1ccc(N)cc1`, the Activity result with HaCaT and in the data set with Caco-2 was “Non-Toxic” each time. The MIC in the data set on Escherichia coli [5] is 256 µg/mL (≈ 836 µM); in the data set with Pseudomonas aeruginosa [6], more than 256 µg/mL; in the data set with Staphylococcus aureus [7], 256 µg/mL (≈ 836 µM); in the data set on Bacillus subtilis [8] it was 64 µg/mL (≈ 209 µM). Besides, the outcome with Pseudomonas aeruginosa [9] and in the data set with Escherichia coli [10] was Active.

For `COc1cc(C(=O)NS(=O)(=O)c2ccc(N)cc2)ccc1[N+](=O)[O-]`, the MIC in the data set on Escherichia coli [5], with Pseudomonas aeruginosa [6], with Staphylococcus aureus [7] and in the data set on Bacillus subtilis [8] was more than 256 µg/mL in each case.

On to `COc1cccc(C(=O)NS(=O)(=O)c2ccc(NC(C)=O)cc2)c1`, for which the outcome with Staphylococcus aureus [1], in the data set on Bacillus subtilis [2], with Pseudomonas aeruginosa [3] and in the data set with Escherichia coli [4] was inactive.

With `COc1cc(C(=O)NS(=O)(=O)c2ccc(NC(C)=O)cc2)ccc1[N+](=O)[O-]`, the outcome in the data set with Staphylococcus aureus [1], in the data set with Bacillus subtilis [2], in the data set on Pseudomonas aeruginosa [3] and in the data set with Escherichia coli [4] was inactive.

Take `COc1ccccc1C(=O)NS(=O)(=O)c1ccc(NC(C)=O)cc1`: the outcome in the data set on Staphylococcus aureus [1], in the data set with Bacillus subtilis [2], in the data set with Pseudomonas aeruginosa [3] and in the data set with Escherichia coli [4] was inactive.

Take `CC(=O)NS(=O)(=O)c1ccc(N)cc1` [SULFACETAMIDE]: the Activity entry in the data set on HaCaT and in the data set on Caco-2 was “Non-Toxic” throughout. Moreover, the minimal inhibitory concentration (MIC) is 32 µg/mL (≈ 149 µM) in the data set with Escherichia coli [5], more than 256 µg/mL with Pseudomonas aeruginosa [6], 256 µg/mL (≈ 1190 µM) in the data set with Staphylococcus aureus [7] and 128 µg/mL (≈ 597 µM) with Bacillus subtilis [8].

Take `Nc1ccc(S(=O)(=O)NC(=O)c2ccc(Cl)cc2Cl)cc1`: the minimum inhibitory concentration (MIC) in the data set on Escherichia coli [5], in the data set with Pseudomonas aeruginosa [6], in the data set on Staphylococcus aureus [7] and with Bacillus subtilis [8] was more than 256 µg/mL in each case.
